Assay results pooled from the literature.
Compare with care: the assays were run in different laboratories.
Effect on: cell growth or viability

Structure (SMILES)	cell line	method	concentration	time	quantity	result
C[C@H](Nc1ccc2c(c1)OCCn1cc(N3C(=O)OC[C@H]3C(F)F)nc1-2)C(N)=O	MFE-280	ATP luminescence		5 days	EC50	0.0421 µM
CCNc1nc2ccc(-c3c/c(=N\c4ccccc4NC(=O)CCN)c4ccccc4o3)cc2o1	MDA-MB-468	CCK-8	1 µM		inhibition	31.4%
C=C(NC(=O)C(=C)NC(=O)c1csc(C2=N[C@@H]3c4csc(n4)[C@H]4NC(=O)c5csc(n5)[C@H]([C@](C)(O)[C@@H](C)O)NC(=O)[C@H]5CSC(=N5)/C(=C/C)NC(=O)[C@H]([C@@H](C)O)NC(=O)c5csc(n5)[C@]3(CC2)NC(=O)[C@H](C)NC(=O)C(=C)NC(=O)[C@H](C)NC(=O)[C@H]([C@@H](C)CC)N[C@@H]2C=Cc3c([C@H](C)O)cc(nc3[C@H]2O)C(=O)O[C@@H]4C)n1)C(N)=O	C4-2				EC50	7.3 µM
CCN(Cc1cccc(C)c1)c1ccc(CO)c(Cl)c1	RBE	ATP luminescence	46 µM	72 h	inhibition	85%
COc1ccc2/c(=N/c3ccccc3NC(=O)[C@@H](N)C(C)(C)C)cc(-c3ccc4c(c3)OCO4)oc2c1	MDA-MB-468	CCK-8	1 µM		inhibition	2.98%
O=C(Nc1cccc(Br)c1)c1cccc(S(=O)(=O)N2CCCCCC2)c1	HBL1	ATP luminescence	0.5 µM	5 days	viability	110%
NCCC(=O)Nc1ccccc1/N=c1\cc(-c2ccc3nc(N)oc3c2)oc2ccccc12	MDA-MB-468	CCK-8	1 µM		inhibition	47.2%
CN(C)CCNC(=O)c1ccc(-c2nc3ccc4[nH]ncc4c3c3c2CC(C)(C)CC3)cc1	MV4-11	resazurin		72 h	GI50	0.08 µM
OCCc1ccc(-c2nn(Cc3ccccc3)c3ccccc23)o1	RBE	ATP luminescence	46 µM	72 h	inhibition	21%
O=C(CCCCCCC(=O)Nc1ccccc1)NO	HBL1	ATP luminescence	0.5 µM	5 days	viability	49.7%
Cc1n[nH]c2ccc3nc(-c4ccc(C(=O)NCCN(C)C)cc4)c4c(c3c12)CCCCC4	MV4-11	resazurin		72 h	GI50	0.098 µM
C[C@H](N)C(=O)Nc1ccccc1/N=c1\cc(-c2ccc3c(c2)OCCO3)oc2c([N+](=O)[O-])cccc12	MDA-MB-468	CCK-8	1 µM		inhibition	1.9%
CCOC(=O)c1ccc(-c2nn(Cc3ccccc3)c3ccccc23)o1	RBE	ATP luminescence	46 µM	72 h	inhibition	35%
CNCCC(=O)Nc1ccccc1/N=c1\cc(-c2ccc3nc(N)oc3c2)oc2ccccc12	MDA-MB-468	CCK-8	1 µM		inhibition	40.6%
OCc1ccc(-c2nn(Cc3ccccc3)c3ncccc23)o1	RBE	ATP luminescence	46 µM	72 h	inhibition	51%
O=C(Nc1ccc(Cl)cc1)C1CCCN(C(=O)c2cc(C(F)(F)F)cc(C(F)(F)F)c2)C1 (racemic)	HBL1	ATP luminescence	1 µM	5 days	viability	92.8%
CCc1nc(C(N)=O)c(Nc2ccc(N3CCC(N4CCN(C)CC4)CC3)c(OC)c2)nc1NC1CCOCC1	MV4-11	resazurin		72 h	GI50	0.026 µM

Structure (SMILES)	cell line	method	concentration	time	quantity	result
Nc1ccccc1/N=c1\cc(-c2ccc3c(c2)OCO3)oc2ccccc12	MDA-MB-468	CCK-8	1 µM		inhibition	5.28%
CCN(Cc1ccccc1)c1ccc(CO)c(Cl)c1	RBE	ATP luminescence	46 µM	72 h	inhibition	57%
CN(C)CCNC(=O)c1ccc(-c2nc3ccc4[nH]ncc4c3c3c2CC(F)(F)CC3)cc1	MV4-11	resazurin		72 h	GI50	0.112 µM
Oc1cccc(-c2nc(N3CCOCC3)c3oc4ncccc4c3n2)c1	MDA-MB-468	CCK-8	1 µM		inhibition	2.69%
OCc1ccc(-c2nn(Cc3ccccc3)c3ccncc23)o1	RBE	ATP luminescence	46 µM	72 h	inhibition	47%
CN(C)CCNC(=O)c1ccc(-c2nc3ccc4[nH]ncc4c3c3c2CCC3)cc1	MV4-11	resazurin		72 h	GI50	0.1 µM
OCc1ccc(-c2nn(Cc3ccccn3)c3ccccc23)o1	RBE	ATP luminescence	46 µM	72 h	inhibition	70%
O=C(NC1CC1)c1ccc(-c2nc3ccc4[nH]ncc4c3c3c2CCCC3)cc1	MV4-11	resazurin		72 h	GI50	0.481 µM
CC(=O)OC[C@H]1O[C@@H](n2cnc(N)nc2=O)[C@H](OC(C)=O)[C@@H]1OC(C)=O	HBL1	ATP luminescence	0.5 µM	5 days	viability	111%
COc1ccc2/c(=N/c3ccccc3NC(=O)CN)cc(-c3ccc4c(c3)OCCO4)oc2c1	MDA-MB-468	CCK-8	1 µM		inhibition	15.2%
O=C(NO)c1ccc(CC(=O)N(CCO)c2ccccc2)cc1	HBL1	ATP luminescence	1 µM	5 days	viability	107%
CCN(Cc1cccc(Cl)c1)c1ccc(CO)c(Cl)c1	RBE	ATP luminescence	46 µM	72 h	inhibition	59%
Cc1n[nH]c2ccc3nc(-c4ccc(C(=O)NCCN(C)C)cc4F)c4c(c3c12)CCCCC4	MV4-11	resazurin		72 h	GI50	0.088 µM
O=C(CCCCCCSc1ccc2ccccc2c1)NO	HBL1	ATP luminescence	1 µM	5 days	viability	98.6%
O=C(Nc1nccs1)c1ccc(-c2nc3ccc4[nH]ncc4c3c3c2CCCC3)cc1	MV4-11	resazurin		72 h	GI50	0.743 µM
O=C(/C=C/c1cccc(C(=O)NO)c1)NO	HBL1	ATP luminescence	0.5 µM	5 days	viability	89.6%
